Measurements as given in ChEMBL document CHEMBL4813976, “Rational drug design of benzothiazole-based derivatives as potent signal transducer and activator of transcription 3 (STAT3) signaling pathway inhibitors” (Eur J Med Chem, 2021).

Legend:
[1] = biological target: T1, Signal transducer and activator of transcription 3 (Homo sapiens, UniProt P40763); assay: Inhibition of IL-6 induced STAT3 transcriptional activity in human HepG2 cells incubated for 1 hr followed by stimulation with IL-6 for 5.5 hrs by luciferase reporter gene assay; assay type: cell-based
T1 sequence (P40763 whole entry): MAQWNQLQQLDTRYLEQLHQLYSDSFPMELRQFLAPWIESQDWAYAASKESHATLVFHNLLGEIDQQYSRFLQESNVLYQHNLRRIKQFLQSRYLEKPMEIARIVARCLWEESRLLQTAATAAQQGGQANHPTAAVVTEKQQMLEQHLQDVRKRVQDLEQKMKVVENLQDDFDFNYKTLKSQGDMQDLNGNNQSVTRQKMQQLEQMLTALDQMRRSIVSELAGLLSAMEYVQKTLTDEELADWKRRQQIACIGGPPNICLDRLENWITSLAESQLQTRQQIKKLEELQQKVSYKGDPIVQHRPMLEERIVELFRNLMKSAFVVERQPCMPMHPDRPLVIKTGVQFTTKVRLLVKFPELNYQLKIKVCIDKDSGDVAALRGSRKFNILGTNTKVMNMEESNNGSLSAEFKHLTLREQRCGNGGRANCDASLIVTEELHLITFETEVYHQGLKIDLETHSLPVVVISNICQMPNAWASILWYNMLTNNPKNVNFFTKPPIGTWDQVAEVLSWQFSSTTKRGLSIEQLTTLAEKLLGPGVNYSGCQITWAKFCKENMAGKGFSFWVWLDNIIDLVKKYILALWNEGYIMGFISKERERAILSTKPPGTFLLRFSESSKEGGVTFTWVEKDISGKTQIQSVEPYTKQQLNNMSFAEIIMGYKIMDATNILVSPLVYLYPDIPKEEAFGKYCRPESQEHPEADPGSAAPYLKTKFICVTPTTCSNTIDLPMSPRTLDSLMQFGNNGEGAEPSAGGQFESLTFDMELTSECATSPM
Summary of the method: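 STAT3-dependent luciferase reporter assay in HepG2 cells with IL-6 stimulation; IC50 given as mean ± SD of at least three independent experiments.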

[2] = test system: MDA-MB-468; assay: Antiproliferative activity against human MDA-MB-468 cells overexpressing STAT3 assessed as inhibition of cell growth incubated for 72 hrs by MTT assay; assay type: functional, cell-based; conditions: MDA-MB-468, 72 h
Summary of the method: (§1)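 MTT proliferation assay; MDA-MB-468 grown in DMEM/F-12 and HEL in high-glucose DMEM, each with 10% FBS and penicillin/streptomycin, at 37 °C under 5% CO₂. IC50 given as mean ± SD of at least three independent experiments.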

[3] = test system: HEL; assay: Antiproliferative activity against human HEL cells harboring JAK2 V617F mutant assessed as inhibition of cell growth incubated for 72 hrs by MTT assay; assay type: functional, cell-based; summary of the method: as §1
[4] = biological target: T1, Signal transducer and activator of transcription 3; assay: Displacement of 5'-FAM-GpYLPQTV-NH2 from His-tagged STAT3-SH2 domain (127 to 722 residues) (unknown origin) assessed as binding rate at 20 uM […] by fluorescence polarization assay; conditions: time 90.0 min
[5] = test system: MCF7; assay: Antiproliferative activity against human MCF7 cells expressing low levels of STAT3 assessed as inhibition of cell growth incubated for 72 hrs by MTT assay; assay type: functional, cell-based; conditions: MCF7, 72 h
Summary of the method: (§2)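 MTT proliferation assay on MCF-7 and MDA-MB-453 cells; IC50 given as mean ± SD of at least two independent experiments.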

[6] = test system: MDA-MB-453; assay: Antiproliferative activity against human MDA-MB-453 cells expressing low levels of STAT3 assessed as inhibition of cell growth incubated for 72 hrs by MTT assay; assay type: functional, cell-based; conditions: MDA-MB-453, 72 h; summary of the method: as §2
[7] = biological target: T1, Signal transducer and activator of transcription 3; assay: Displacement of 5'-FAM-GpYLPQTV-NH2 from His-tagged STAT3-SH2 domain (127 to 722 residues) (unknown origin) assessed as binding rate at 100 uM […] by fluorescence polarization assay; conditions: time 90.0 min
[8] = biological target: T1, Signal transducer and activator of transcription 3; assay: Displacement of 5'-FAM-GpYLPQTV-NH2 from His-tagged STAT3-SH2 domain (127 to 722 residues) (unknown origin) assessed as binding rate at 50 uM […] by fluorescence polarization assay; conditions: time 90.0 min
[9] = biological target: T1, Signal transducer and activator of transcription 3; assay: Binding affinity to His-tagged STAT3-SH2 domain (127 to 722 residues) (unknown origin) by surface plasmon resonance analysis
Summary of the method: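 SPR on a Biacore T200 with STAT3 SH2 domain. Analytes were run as concentration series, and KD was taken as the equilibrium constant.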

Row | Structure (SMILES) | IC50 [1] [nM] | IC50 [2] [nM] | IC50 [3] [nM] | further results
1 | CCCC(C)Oc1ccc(C(=O)Nc2ccc3nc(SCC(=O)N[C@@H](C)c4ccccc4)sc3c2)cc1Cl (stereo partly drawn) | > 10000 | – | – | –
2 | CCCC(C)Oc1ccc(C(=O)Nc2ccc3nc(SCC(=O)N[C@@H](C)c4ccccc4)sc3c2)c(F)c1F (stereo partly drawn) | > 10000 | – | – | –
3 | O=[N+]([O-])c1ccc2c(c1)S(=O)(=O)C=C2 | – | – | 1590 | Activity [4]: 62.3%; IC50 [5]: 1700 nM; IC50 [6]: 4400 nM; Activity [7]: 95%; Activity [8]: 71.1%; Kd [9]: 1530 nM
4 | COc1ccc([C@H](C)NC(=O)CSc2nc3ccc(NC(=O)c4ccc(OC(C)C)c(C)c4OC)cc3s2)cc1 | 220 | 1810 | 1290 | –
5 | CCCC(C)Oc1ccc(C(=O)Nc2ccc3nc(SCC(=O)N[C@@H](C)c4ccccc4)sc3c2)cc1C (stereo partly drawn) | 950 | 730 | > 10000 | –
6 | CCCC(C)Oc1ccc(C(=O)Nc2ccc3nc(SCC(=O)N[C@@H](C)c4ccccc4)sc3c2)c(F)c1 (stereo partly drawn) | > 10000 | – | – | –
7 | COc1ccc([C@H](C)NC(=O)CSc2nc3ccc(NC(=O)c4ccc(OC)c(C)c4OC)cc3s2)cc1 | 120 | 2050 | 1340 | –
8 | CCCC(C)Oc1ccc(C(=O)Nc2ccc3nc(SCC(=O)N[C@@H](C)c4ccccc4O)sc3c2)c(OC)c1C (stereo partly drawn) | 170 | 590 | 970 | –
9 | CCCC(C)Oc1ccc(C(=O)Nc2ccc3nc(SCC(=O)N[C@@H](C)c4ccccc4)sc3c2)cc1CC (stereo partly drawn) | > 10000 | – | – | –
10 | COc1ccc([C@H](C)NC(=O)CSc2nc3ccc(NC(=O)c4ccc(OCCN5CCCC5)c(C)c4OC)cc3s2)cc1 | 1030 | 3360 | 10400 | –
11 | COCCOc1ccc(C(=O)Nc2ccc3nc(SCC(=O)N[C@@H](C)c4ccc(OC)cc4)sc3c2)c(OC)c1C | 260 | 1160 | 1440 | –
12 | NS(=O)(=O)c1cccc2c1C(=O)c1cccc(O)c1C2=O | 98 | 730 | 1460 | –
13 | CCCC(C)Oc1ccc(C(=O)Nc2ccc3nc(SCC(=O)N[C@@H](C)c4ccccc4)sc3c2)c(C)c1C (stereo partly drawn) | 460 | 810 | 930 | –
14 | CCCC(C)Oc1ccc(C(=O)Nc2ccc3nc(SCC(=O)N[C@@H](C)c4ccccc4)sc3c2)c(OC)c1 (stereo partly drawn) | 2200 | – | – | –

Further lines, with some results ahead:

Row | IC50 [1] [nM] | IC50 [2] [nM] | Structure (SMILES) | IC50 [3] [nM] | further results
15 | 200 | 2020 | COc1ccc([C@H](C)NC(=O)CSc2nc3ccc(NC(=O)c4ccc(OCC(C)C)c(C)c4OC)cc3s2)cc1 | 2050 | –
16 | – | > 20000 | N#CC[C@H](C1CCCC1)n1cc(-c2ncnc3[nH]ccc23)cn1 [RUXOLITINIB] | 1400 | –
17 | > 10000 | – | CCCC(C)Oc1ccc(C(=O)Nc2ccc3nc(SCC(=O)N[C@@H](C)c4ccccc4)sc3c2)cc1C#N (stereo partly drawn) | – | –
18 | > 10000 | – | CCCc1cc(C(=O)Nc2ccc3nc(SCC(=O)N[C@@H](C)c4ccccc4)sc3c2)ccc1OC(C)CCC (stereo partly drawn) | – | –
19 | > 10000 | – | CCCC(C)Oc1ccc(C(=O)Nc2ccc3nc(SCC(=O)N[C@@H](C)c4ccccc4)sc3c2)cc1F (stereo partly drawn) | – | –
20 | – | 5870 | Cc1cc(Nc2nc(N[C@@H](C)c3ncc(F)cn3)ncc2Cl)[nH]n1 [AZD-1480] | 730 | –
21 | – | 2210 | CCCC(C)Oc1ccc(C(=O)Nc2ccc3nc(SCC(=O)N[C@@H](C)c4ccccc4)sc3c2)cc1 (stereo partly drawn) | > 10000 | IC50 ([1]; hepg2): 1600 nM
22 | 1200 | – | CCC[C@H](C)Oc1ccc(C(=O)Nc2ccc3nc(SCC(=O)N[C@@H](C)c4ccccc4)sc3c2)cc1C | – | –
23 | 240 | 1770 | COc1ccc([C@H](C)NC(=O)CSc2nc3ccc(NC(=O)c4ccc(OCCN5CCOCC5)c(C)c4OC)cc3s2)cc1 | 3380 | –
24 | 520 | 6570 | COc1ccc([C@H](C)NC(=O)CSc2nc3ccc(NC(=O)c4ccc(OCCN(C)C)c(C)c4OC)cc3s2)cc1 | 4980 | –
25 | 2150 | – | CCCC(C)Oc1ccc(C(=O)Nc2ccc3nc(SCC(=O)N[C@@H](C)c4ccccc4)sc3c2)cc1Br (stereo partly drawn) | – | –
26 | 270 | 500 | CCCC(C)Oc1ccc(C(=O)Nc2ccc3nc(SCC(=O)N[C@@H](C)c4cccc(OC)c4)sc3c2)c(OC)c1C (stereo partly drawn) | 870 | –
27 | 1490 | – | COc1ccc([C@H](C)NC(=O)CNc2nc3ccc(NC(=O)c4ccc(OC)c(C)c4OC)cc3s2)cc1 | – | –
28 | 150 | 2240 | CCCC(C)Oc1ccc(C(=O)Nc2ccc3nc(SCC(=O)N[C@@H](C)c4cccc(O)c4)sc3c2)c(OC)c1C (stereo partly drawn) | 620 | –
29 | 8860 | – | COc1ccc([C@H](C)NC(=O)COc2nc3ccc(NC(=O)c4ccc(OC)c(C)c4OC)cc3s2)cc1 | – | –
30 | 1420 | – | CCCC(C)Oc1ccc(C(=O)Nc2ccc3nc(SCC(=O)N[C@@H](C)c4ccccc4)sc3c2)cc1OC (stereo partly drawn) | – | –
31 | 200 | 700 | CCCC(C)Oc1ccc(C(=O)Nc2ccc3nc(SCC(=O)N[C@@H](C)c4ccc(O)cc4)sc3c2)c(OC)c1C (stereo partly drawn) | 680 | –
32 | 2720 | – | CCCC(C)Oc1ccc(C(=O)Nc2ccc3nc(SCC(=O)N[C@@H](C)c4ccccc4)sc3c2)c(C)c1 (stereo partly drawn) | – | –
33 | 900 | – | CCC[C@@H](C)Oc1ccc(C(=O)Nc2ccc3nc(SCC(=O)N[C@@H](C)c4ccccc4)sc3c2)cc1C | – | –
34 | > 10000 | – | CCCC(C)Oc1ccc(C(=O)Nc2ccc3nc(SCC(=O)N[C@@H](C)c4ccccc4)sc3c2)cc1C(F)(F)F (stereo partly drawn) | – | –
35 | 1340 | – | CCCC(C)Oc1ccc(C(=O)Nc2ccc3nc(SCC(=O)N[C@@H](C)c4ccccc4)sc3c2)c(Cl)c1 (stereo partly drawn) | – | –
